Measured values reported in article PMC3525873 (British Journal of Pharmacology, 2012).

Legend:
Type in all cases: cell-based
NFAT = assay: GFP-NFAT translocation in RBL-2H3 cells; settings: 10 μM, thapsigargin 1 μM then 2 mM Ca2+ re-addition
How it was run: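 RBL-2H3 cells electroporated with GFP-NFAT (20 μg DNA, 300 V, 275 μF) 12–18 h beforehand, on coverslips. In nominally Ca2+-free buffer, stores depleted with 1 μM thapsigargin for 5 min, then 2 mM CaCl2 added. Test compound at 10 μM in all buffers. Basal taken before depletion. Cells fixed in paraformaldehyde with DAPI-stained nuclei. Nuclear/cytosolic GFP intensity ratio measured; ≥18 cells per condition.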

TRPC3 = target: T1, TRPC3 (Homo sapiens, UniProt Q13507); assay: Patch-clamp of TRPC3 currents in HEK293 cells transiently expressing TRPC3; settings: 3 μM pre-incubation, carbachol
T1 sequence (Q13507 74-921 limits assumed): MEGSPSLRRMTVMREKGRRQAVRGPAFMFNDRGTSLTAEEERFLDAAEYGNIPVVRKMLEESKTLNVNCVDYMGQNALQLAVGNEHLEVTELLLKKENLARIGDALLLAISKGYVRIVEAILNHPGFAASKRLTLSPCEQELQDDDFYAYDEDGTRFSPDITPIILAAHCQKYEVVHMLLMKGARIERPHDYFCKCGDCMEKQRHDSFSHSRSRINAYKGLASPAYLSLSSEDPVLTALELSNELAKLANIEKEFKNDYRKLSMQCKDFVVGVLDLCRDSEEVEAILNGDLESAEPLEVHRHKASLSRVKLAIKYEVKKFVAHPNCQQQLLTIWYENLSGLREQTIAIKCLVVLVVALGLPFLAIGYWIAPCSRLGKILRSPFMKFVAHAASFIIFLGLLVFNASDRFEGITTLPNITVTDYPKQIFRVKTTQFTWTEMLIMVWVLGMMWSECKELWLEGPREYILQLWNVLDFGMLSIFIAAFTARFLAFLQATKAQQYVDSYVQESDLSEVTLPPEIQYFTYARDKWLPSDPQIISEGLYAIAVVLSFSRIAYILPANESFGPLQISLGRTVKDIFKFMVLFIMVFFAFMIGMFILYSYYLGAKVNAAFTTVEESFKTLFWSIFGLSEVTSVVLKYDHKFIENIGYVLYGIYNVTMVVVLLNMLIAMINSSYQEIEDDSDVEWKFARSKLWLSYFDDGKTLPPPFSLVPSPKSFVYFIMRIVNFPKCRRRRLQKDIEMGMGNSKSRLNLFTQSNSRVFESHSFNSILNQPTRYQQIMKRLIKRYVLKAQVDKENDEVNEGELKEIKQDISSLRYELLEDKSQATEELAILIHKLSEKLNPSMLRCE

[1] = target: STIM1/Orai1-mediated SOCE (Rattus norvegicus, UniProt Q5M848); assay: Fura-2 Ca2+ re-addition, thapsigargin-depleted native RBL-2H3 cells
Chain of STIM1/Orai1-mediated SOCE (Q5M848 whole entry, the tested form may be a part): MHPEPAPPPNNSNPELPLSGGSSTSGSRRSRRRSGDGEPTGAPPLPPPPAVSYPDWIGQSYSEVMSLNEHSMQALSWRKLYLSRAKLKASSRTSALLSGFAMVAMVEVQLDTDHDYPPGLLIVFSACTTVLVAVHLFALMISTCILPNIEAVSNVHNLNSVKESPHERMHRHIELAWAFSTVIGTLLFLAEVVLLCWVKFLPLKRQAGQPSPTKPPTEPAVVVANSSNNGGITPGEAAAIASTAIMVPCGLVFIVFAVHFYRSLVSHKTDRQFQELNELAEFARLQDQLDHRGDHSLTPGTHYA
How it was run: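 Native RBL-2H3 cells were loaded with 2 μM Fura-2-AM for 45 min and perfused in Ca2+-free extracellular solution at room temperature. Stores depleted with 1 μM thapsigargin for 5 min. Test compound present ≥5 min before and throughout. Ca2+ entry evoked by 2 mM Ca2+ re-addition; 340/380 nm ratio read (510 nm emission). Inhibition expressed as % of control peak entry. IC50 by 4-parameter logistic fit; 3–5 experiments, 29–80 cells.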

[2] = target: CRAC currents in native RBL-2H3 cells (Rattus norvegicus, UniProt Q5M848); assay: Patch-clamp of CRAC currents in native RBL-2H3 cells; settings: for Effect on CRAC Ca2+ entry-mediating conductance: 3 μM pre-incubation
Chain of CRAC currents in native RBL-2H3 cells (Q5M848 whole entry): as the sequence (Q5M848 whole entry, the tested form may be a part) above
How it was run: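 Whole-cell recording of native RBL-2H3 cells at room temperature. Stores depleted passively by 20 mM EGTA in the Cs-methanesulphonate pipette solution (pH 7.2). Bath contained 20 mM CaCl2 (pH 7.4). Ramps from −90 to +90 mV over 1 s, holding +30 mV. Test compound at 3 μM, pre-incubated or applied acutely. Net current (minus basal) read at −85 mV 300 s after break-in; n ≥ 6 cells.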

RBL-2H3 cells = assay: Degranulation assay; settings: ionomycin 0.4 μM
How it was run: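 RBL-2H3 cells grown to confluency, washed in RBL-2H3 buffer with 2 mM CaCl2, all incubations at 37°C. Test compound (3 or 10 μM) for 15 min, then ionomycin 0.4 μM final for 30 min. Stopped with 0.4 M glycine (pH 10.7), A405 read. Untreated and 2% triton-lysed cells served as basal/maximal references. n = 3 passages.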

STIM1/Orai1 = STIM1/Orai1 (Homo sapiens, UniProt Q96D31)
Chain of STIM1/Orai1 (Q96D31 whole entry, species assumed): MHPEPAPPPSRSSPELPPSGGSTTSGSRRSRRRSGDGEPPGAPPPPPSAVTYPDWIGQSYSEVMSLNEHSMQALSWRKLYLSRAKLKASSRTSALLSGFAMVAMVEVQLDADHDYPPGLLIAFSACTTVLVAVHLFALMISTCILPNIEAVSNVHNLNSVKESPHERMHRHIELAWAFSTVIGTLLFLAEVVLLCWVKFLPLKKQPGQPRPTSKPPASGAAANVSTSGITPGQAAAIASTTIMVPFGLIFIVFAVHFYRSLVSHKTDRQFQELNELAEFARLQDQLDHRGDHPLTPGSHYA
Chain of STIM1/Orai1 (Q13586 23-685 partner, species assumed): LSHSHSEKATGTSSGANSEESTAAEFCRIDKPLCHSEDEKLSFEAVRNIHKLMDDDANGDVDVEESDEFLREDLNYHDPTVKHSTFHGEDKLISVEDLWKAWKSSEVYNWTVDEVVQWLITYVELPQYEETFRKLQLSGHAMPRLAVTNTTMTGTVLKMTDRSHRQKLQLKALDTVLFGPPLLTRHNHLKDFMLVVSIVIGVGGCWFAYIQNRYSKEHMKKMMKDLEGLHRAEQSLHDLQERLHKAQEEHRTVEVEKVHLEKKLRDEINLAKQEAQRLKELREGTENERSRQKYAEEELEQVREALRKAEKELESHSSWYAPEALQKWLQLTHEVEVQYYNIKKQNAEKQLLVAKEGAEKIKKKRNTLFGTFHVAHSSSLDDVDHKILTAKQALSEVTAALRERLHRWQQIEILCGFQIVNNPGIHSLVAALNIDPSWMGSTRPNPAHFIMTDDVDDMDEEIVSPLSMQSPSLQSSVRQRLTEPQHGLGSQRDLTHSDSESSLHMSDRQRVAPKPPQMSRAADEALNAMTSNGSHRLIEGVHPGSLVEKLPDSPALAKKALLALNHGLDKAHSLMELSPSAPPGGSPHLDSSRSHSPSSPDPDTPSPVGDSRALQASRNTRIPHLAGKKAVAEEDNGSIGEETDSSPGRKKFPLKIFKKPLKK
How it was run: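 Whole-cell recording at room temperature in HEK293 transiently co-expressing CFP-STIM1 and YFP-Orai1. CRAC activated by 20 mM EGTA in the pipette with 10 mM CaCl2 in the bath. Bath then switched to divalent-free solution to carry Na+ current. Test compound (10 μM) applied acutely; current followed over time; n = 4 cells.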

Compound	Effect on NFAT translocation (NFAT)	Effect on TRPC3 Ca2+ entry-mediating conductance (TRPC3)	IC50 [1]	Higher potency in SOCE model than in TRPC3-ROCE model, orders of magnitude ([1]; RBL-2H3 SOCE vs TRPC3 ROCE)	Higher potency in SOCE model than in TRPC3-ROCE model ([1]; ratio of IC50 values, RBL-2H3 SOCE vs TRPC3 ROCE)	Effect on CRAC Ca2+ entry-mediating conductance [2]	Effect on ionomycin-initiated degranulation (RBL-2H3 cells; 3 μM)	Effect on ionomycin-initiated degranulation (RBL-2H3 cells; 10 μM)	Effect on divalent-free sodium current through CRAC pore (STIM1/Orai1; 10 μM, divalent-free conditions)	Effect on reconstituted CRAC pore currents upon acute administration (STIM1/Orai1; HEK293 expressing STIM1 and Orai1, passive store depletion with EGTA)	Effect on native CRAC currents upon acute administration ([2]; acute administration, 3 μM, native RBL-2H3 cells)
Cc1nnsc1C(=O)Nc1ccc(-n2nc(C(F)(F)F)cc2C(F)(F)F)cc1 [Pyr2, N-(4-(3,5-bis(trifluoromethyl)-1H-pyrazole-1-yl)phenyl)-4-methyl-1,2,3-thiadiazole-5-carboxamide]	clearly inhibited NFAT translocation	completely eliminated	590 nM	0.85 OM	sevenfold	completely eliminated	substantially reduced degranulation	suppressed responses down to basal levels			
CCOC(=O)c1cnn(-c2ccc(NC(=O)C(Cl)=C(Cl)Cl)cc2)c1C(F)(F)F [Pyr3, ethyl 1-(4-(2,3,3-trichloroacrylamido)phenyl)-5-(trifluoromethyl)-1H-pyrazole-4-carboxylate]	clearly inhibited NFAT translocation	completely eliminated				completely eliminated	substantially reduced degranulation	suppressed responses down to basal levels	affecting sodium influx through it	acutely blocks a reconstituted CRAC pore in a dose-dependent, non-reversible manner	rapidly suppresses
